For 167 variants, self-cleavage results are on record in the RNAGym collection of RNA variant scans (doi:10.1002/anie.201605470).

To fix the notation:
B1: Osa-1-4 twister ribozyme (parent)
chain: CCGCCUAACACUGCCAAUGCCGGUCCCAAGCCCGGAUAAAAGUGGAGGGGGCGG

This series covers variants of B1. Nature of the series: self-cleavage, relative activity (ratio to wild type); higher = more cleavage; co-transcriptional. In short, it runs like this:
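A DNA template encoding a 54-nucleotide twister ribozyme from Oryza sativa was made so that each of the 48 positions downstream of the cleavage site carried 97 % wild-type base and 1 % of each other base. Transcription in vitro ran for 2 h at 37 °C, during which the ribozyme could cleave itself. Reverse transcription used a template-switching oligonucleotide, and the products were PCR-amplified and deep-sequenced. Each read was scored as cleaved or uncleaved by whether upstream sequence was present, and relative activity is the fraction cleaved normalised to wild type.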
With C26U C9U, the self-cleavage was 0.55. Take C26U C9G: the self-cleavage stood at 0.24.

As for C26G C9A, the self-cleavage amounted to 0.02.

For C26G C9G, the self-cleavage was determined as 0.09. To C26G C9U belongs 0.04; to C26G G34A, 0.18; to C26G G34U, 0.08. Then C26G G34C, with 0.08; and C26G G22A, with 0.15. Then C26G G22C, with 0.06; and C26G G22U, with 0.08; and C27G G48A, with 0.04. C27A U24G: the self-cleavage was 0.02. Then C27A U24A, with 0.04; and C27A U24C, with 0.06. To C26G U18A belongs 0.09; to C26G U18G, 0.13. To C26G U18C belongs 0.1.

Turning to C26U G44A, the self-cleavage is 0.4.

As to C26U G44C, the self-cleavage is 0.92.

C26U G44U: the self-cleavage is 0.71.

Consider C26U G23U, for which the self-cleavage worked out at 0.04. To C26U G23A belongs 0.15. For C26U G23C, the self-cleavage was determined as 0.04.

As to C26A G53U, the self-cleavage came to 0.04. To C26A G53A belongs 0.06; to C26A G53C, 0.02. Consider C26G U37C, for which the self-cleavage amounted to 0.1. To C26G U37G belongs 0.1; to C26G U37A, 0.09; to C27A C52A, 0.23.

On to C27A C52U, for which the self-cleavage was found to be 0.33. Then C27A C52G, with 0.25.

For the variant C26U G53C, the self-cleavage turned out to be 0.08. Then C26U G53A, with 0.22; and C26U G53U, with 0.11. Then C26U C52U, with 0.98; and C26U C52G, with 0.84. Then C26U C52A, with 0.71; and C26U G13C, with 0.02. Take C26U G13U: the self-cleavage was determined as 0.03. To C26U G13A belongs 0.05; to C26U G42C, 0.1; to C26U G42A, 0.13.

For the variant C26U G42U, the self-cleavage is 0.04. Then C27A U18G, with 0.34. As to C27A U18A, the self-cleavage is 0.27.

Turning to C27A U18C, the self-cleavage was 0.26.

Turning to C27A G22A, the self-cleavage amounted to 0.1. Then C27A G22C, with 0.03. Take C27A G22U: the self-cleavage was 0.06.

For the variant C26U, the self-cleavage amounted to 0.98.

On to C26G, for which the self-cleavage turned out to be 0.09.

For the variant C27A C32A, the self-cleavage came out at 0.09. For the variant C27A C32U, the self-cleavage was determined as 0.06.

For C27A C32G, the self-cleavage is 0.06.

Turning to C27A G48U, the self-cleavage stood at 0.04. To C27A G48C belongs 0.05; to C27A G48A, 0.04. Then C27G G19U, with 0.04. Regarding C27G G19A, the self-cleavage came to 0.06. Take C27G G19C: the self-cleavage turned out to be 0.03. To C26G G50C belongs 0.09. To C26G G50U belongs 0.09; to C26G G50A, 0.1. To C27G G45A belongs 0.02; to C27G G45U, 0.02; to C27G G45C, 0.03. For C26G C52U, the self-cleavage was found to be 0.11. For the variant C26G C52G, the self-cleavage worked out at 0.16.

As for C26G C52A, the self-cleavage was 0.12.

For the variant C27A G53U, the self-cleavage turned out to be 0.06. To C27A G53C belongs 0.05. Then C27A G53A, with 0.09; and C26U G19U, with 0.05; and C26U G19C, with 0.04.

With C26U G19A, the self-cleavage was 0.14.

As for C26G C33U, the self-cleavage worked out at 0.07. Then C26G C33A, with 0.05; and C26G C33G, with 0.04; and C26G G51C, with 0.05. Then C26G G51U, with 0.06. Take C26G G51A: the self-cleavage worked out at 0.1.

As for C26U U12C, the self-cleavage worked out at 0.09. Then C26U U12A, with 0.2; and C26U U12G, with 0.23. To C26U G51A belongs 0.45; to C26U G51U, 0.17. C26U G51C: the self-cleavage was 0.07. To C26U G35A belongs 0.9. Then C26U G35U, with 0.88; and C26U G35C, with 0.09; and C26G G42A, with 0.08. Take C26G G42U: the self-cleavage was 0.02. Then C26G G42C, with 0.05. To C27G G35C belongs 0.04; to C27G G35A, 0.12; to C27G G35U, 0.1. To C26G U12A belongs 0.07; to C26G U12C, 0.05; to C26G U12G, 0.07. For the variant C27G C31G, the self-cleavage came to 0.06.

Consider C27G C31A, for which the self-cleavage was 0.01. To C27G C31U belongs 0.06; to C26A G49A, 0.02; to C26A G49U, 0.02. To C26A G49C belongs 0.02; to C27A G13U, 0.02. To C27A G13C belongs 0.01; to C27A G13A, 0.03; to C26G C31G, 0.05. On to C26G C31U, for which the self-cleavage was found to be 0.06.

With C26G C31A, the self-cleavage stood at 0.02. Take C27A G45U: the self-cleavage stood at 0.07.

Take C27A G45A: the self-cleavage worked out at 0.06. Then C27A G45C, with 0.03; and C27A G42A, with 0.08. To C27A G42C belongs 0.06; to C27A G42U, 0.05; to C27G G42A, 0.06. Consider C27G G42C, for which the self-cleavage was 0.07. Consider C27G G42U, for which the self-cleavage was found to be 0.02. Consider C26G G54A, for which the self-cleavage amounted to 0.08.

With C26G G54U, the self-cleavage was found to be 0.15. Consider C26G G54C, for which the self-cleavage amounted to 0.08.

In the case of C26U C33A, the self-cleavage was 0.09. To C26U C33U belongs 0.32; to C26U C33G, 0.07. As to C27A U37G, the self-cleavage amounted to 0.42. For the variant C27A U37A, the self-cleavage turned out to be 0.26. To C27A U37C belongs 0.32; to C27A G44U, 0.14. For C27A G44C, the self-cleavage stood at 0.14. To C27A G44A belongs 0.1.

Take C27G G23A: the self-cleavage was 0.05. Then C27G G23U, with 0.02; and C27G G23C, with 0.03; and C27A G30C, with 0.03.

On to C27A G30U, for which the self-cleavage stood at 0.03. To C27A G30A belongs 0.02; to C26G G49C, 0.03; to C26G G49U, 0.04. To C26G G49A belongs 0.04.

On to C27A C9G, for which the self-cleavage turned out to be 0.1. On to C27A C9U, for which the self-cleavage was found to be 0.07. Then C27A C9A, with 0.09. Then C27A G51A, with 0.1.

Regarding C27A G51C, the self-cleavage was determined as 0.05. Then C27A G51U, with 0.05; and C26G G19A, with 0.08. Then C26G G19U, with 0.05; and C26G G19C, with 0.04; and C26U G49U, with 0.06.

Regarding C26U G49A, the self-cleavage came to 0.06.

On to C26U G49C, for which the self-cleavage is 0.06. To C26G G47C belongs 0.04; to C26G G47A, 0.05; to C26G G47U, 0.06. Then C27A G35C, with 0.07; and C27A G35U, with 0.16.

Take C27A G35A: the self-cleavage is 0.39. To C27G G30C belongs 0.02. To C27G G30U belongs 0.02. Then C27G G30A, with 0.02; and C27G C52A, with 0.08; and C27G C52G, with 0.14. In the case of C27G C52U, the self-cleavage worked out at 0.16.
